For six molecules, MIC results are on record in ChEMBL document CHEMBL1153639, “A facile synthesis and antimycobacterial evaluation of novel spiro-pyrido-pyrrolizines and pyrrolidines” (2009).

The experiment deals with Mycobacterium tuberculosis. Nature of the experiment: Antimycobacterial against multidrug resistant Mycobacterium tuberculosis by agar dilution method. It counts as functional. An outline of the steps:
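Strain was an MDR-TB clinical isolate resistant to isoniazid and rifampicin, among other drugs. MIC read by agar dilution, run in triplicate.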

≈ marks a conversion by molar mass, not a printed value.

The term MIC denotes the least concentration at which growth counts as inhibited.

On to `CN1CCC(=O)[C@]2(C1)[C@@H](c1ccc(Cl)cc1Cl)[C@@H]1CCCN1[C@@]21C(=O)Nc2ccccc21`, for which the MIC stood at 1.66 µM (≈ 0.781 µg/mL). Regarding `CN1CCC(=O)[C@]2(C1)[C@@H](c1ccc(Cl)cc1Cl)CN(C)[C@@]21C(=O)Nc2ccccc21`, the MIC worked out at 0.88 µM (≈ 0.391 µg/mL). `CN1CCC(=O)[C@]2(C1)[C@@H](c1ccccc1Cl)[C@@H]1CCCN1[C@@]21C(=O)Nc2ccccc21` gave an MIC of 3.58 µM (≈ 1.56 µg/mL). For `CC[C@@H](CO)NCCN[C@@H](CC)CO` [ETHAMBUTOL] the value was 61.2 µM (≈ 12.5 µg/mL); for `NNC(=O)c1ccncc1` [ISONIAZID], 11.4 µM (≈ 1.56 µg/mL). `NC(=O)c1cnccn1` [PYRAZINAMIDE] came in with a minimum inhibitory concentration (MIC) of 406 µM (≈ 50 µg/mL).
